“And” between values parts separate entries of the source, which are not always exact repeats. Equal values may be shown once.
Key:
[1] = Compound was evaluated for relative alkylating activity
[2] = system: Mus musculus; assay: Compound was evaluated for the antitumor activity against L1210 leukemia in mice at 50 mg/kg dose; format: functional
In short: (§1)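 L1210 ascites leukemia serially passaged in CDF1 mice; 10^5 cells implanted ip. Compounds homogenized in drops of 20% aqueous Tween 80, brought to volume with isotonic saline, given ip as fine suspensions once daily for 6 consecutive days starting 24 h after implantation. Five mice per group; vehicle controls. Endpoint: % T/C = mean survival treated/control × 100; body-weight change tracked toxicity.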

[3] = system: Mus musculus; assay: Compound was evaluated for the antitumor activity against L1210 leukemia in mice at 150 mg/kg dose; format: functional
In short: as §1

[4] = species: Mus musculus; assay: Compound was evaluated for the antineoplastic activity against L1210 leukemia in mice.; format: functional
In short: (§2)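 CDF1 mice, 10^5 L1210 ascites cells implanted ip (from 7-day donor tumors, saline-diluted). Dosed ip once daily for 6 days from 24 h post-implant, 50-150 mg/kg, as Tween 80/saline suspension. Five mice per group, vehicle-treated controls. Read-out: % T/C, mean survival of treated/control ×100.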

[5] = system: Mus musculus; assay: Compound was evaluated for the antitumor activity as average change in body weight against L1210 leukemia in mice at 100 mg/kg dose; format: functional
In short: (§3)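 CDF1 mice carrying ip L1210 ascites (10^5 cells), dosed ip daily for 6 consecutive days starting 24 h after implant, in Tween 80/isotonic saline suspension. Five mice per group. Toxicity taken as mean percent body weight change from start to end of therapy.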

[6] = system: Mus musculus; assay: Compound was evaluated for the antitumor activity as average change in body weight against L1210 leukemia in mice at 150 mg/kg dose; format: functional
In short: as §3

[7] = system: Mus musculus; assay: Compound was evaluated for the antitumor activity as average change in body weight against L1210 leukemia in mice at 50 mg/kg dose; format: functional
In short: as §3

[8] = system: Mus musculus; assay: (§4) Compound was evaluated for the antitumor activity against L1210 leukemia in mice at 100 mg/kg dose; format: functional
In short: as §1

[9] = system: Mus musculus; assay: as §4; format: functional; remark: listed apart in the source
In short: as §2

[10] = system: Mus musculus; assay: Compound was evaluated for the antitumor activity as average change in body weight against L1210 leukemia in mice 100 mg/kg dose; format: functional
In short: as §3

[11] = system: Mus musculus; assay: Compound was evaluated for the antitumor activity as average change in body weight against L1210 leukemia in mice 150 mg/kg dose; format: functional
In short: as §3

| Structure (SMILES) | Relative activity [1] | T/C [2] [%] | Max T/C [4] [%] | Average change in weight [5] [%] | Average change in weight [6] [%] | Average change in weight [7] [%] | also measured |
| --- | --- | --- | --- | --- | --- | --- | --- |
| Cc1ccc(S(=O)(=O)N(C)NS(=O)(=O)Cc2ccccc2)cc1 | 136 | – | – | – | – | – | – |
| Cc1ccc(S(=O)(=O)N(C)NS(=O)(=O)c2ccc(Cl)cc2)cc1 | 126 | 188 | 188 | 10 | 6 | 3.7 | T/C [3]: 121% |
| CN(NS(=O)(=O)c1ccc(Cl)cc1)S(=O)(=O)c1ccc(Cl)cc1 | 190 | – | – | – | – | – | – |
| COc1ccc(S(=O)(=O)N(C)NS(=O)(=O)c2ccc(C)cc2)cc1 | 85 | – | 113 | 14.8 | 9.8 | 12.6 | – |
| Cc1ccc(S(=O)(=O)NN(C)S(=O)(=O)c2ccc(Cl)cc2)cc1 | 163 | – | 141 | 5.5 | -4.6 | 5.1 | Average survival time [8]: 13 days; Average survival time [3]: 10 days |
| COc1ccc(S(=O)(=O)NN(C)S(=O)(=O)c2ccc(C)cc2)cc1 | 91 | 116 | 162 | 7.8 | 2.9 | 7.7 | T/C [9]: 162%; Average survival time ([2]; 50 mg/kg): 15 days and 13.2 days; T/C [3]: 143% |
| CN(NC(=O)c1ccccc1)C(=O)c1ccccc1 | 10 | – | 97 | – | – | – | – |
| Cc1ccc(S(=O)(=O)NN(C)S(=O)(=O)c2ccc(C)cc2)cc1 | 100 | – | – | – | – | – | – |
| Cc1ccc(S(=O)(=O)N(C)NS(=O)(=O)c2ccccc2)cc1 | 112 | 162 | 162 | – | – | 2 | Average survival time [2]: 15 days; Average change in weight [10]: 5.4%; Average change in weight [11]: -1.7% |
| O=S(=O)(NNS(=O)(=O)c1ccccc1)c1ccccc1 | 0 | – | – | – | – | – | – |

From ChEMBL document CHEMBL1123531, “1,2-bis(arylsulfonyl)hydrazines. 2. The influence of arylsulfonyl and aralkylsulfonyl substituents on antitumor and alkylating activity” (1986)
